Source: PubChem BioAssay (several laboratories)
Most compounds without a hit are left out; they make up all but 2.8% or so of the library.
NR3A LBD binder = binders of NR3A ligand-binding domain, primary screen, biophysical, differential scanning fluorimetry, uHTS; 340,000 tested, 2.5% active; NR3A LBD differential scanning fluorimetry, Tm shift; 0% = protein alone, 100% = glycine-bound protein; AID 1259313, 2017; Tm shift relative to glycine control, % at 25 µM;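 active = melting temperature shift of at least 10% of the positive control shift, at one fixed dose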
JMJD2C inh = inhibitors of GASC-1 histone demethylase, primary screen, biochemical, fluorescence, DELFIA europium; Lysine-specific demethylase 4C (Homo sapiens), Q9H3R0; GST-JMJD2C(1-420) H3K9me3 demethylation; inhibition, % at 2.35 µM; 330,000 tested, 0.069% active;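 active = more than half of a compound's replicate wells show inhibition beyond 50%, single wells judged on their own value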;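 note: signal counts dimethyl H3K9 product captured on neutravidin plate; 0% = median of DMSO wells and 100% = 0.3 times that DMSO median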
Target sequence (Q9H3R0 1-420 limits assumed): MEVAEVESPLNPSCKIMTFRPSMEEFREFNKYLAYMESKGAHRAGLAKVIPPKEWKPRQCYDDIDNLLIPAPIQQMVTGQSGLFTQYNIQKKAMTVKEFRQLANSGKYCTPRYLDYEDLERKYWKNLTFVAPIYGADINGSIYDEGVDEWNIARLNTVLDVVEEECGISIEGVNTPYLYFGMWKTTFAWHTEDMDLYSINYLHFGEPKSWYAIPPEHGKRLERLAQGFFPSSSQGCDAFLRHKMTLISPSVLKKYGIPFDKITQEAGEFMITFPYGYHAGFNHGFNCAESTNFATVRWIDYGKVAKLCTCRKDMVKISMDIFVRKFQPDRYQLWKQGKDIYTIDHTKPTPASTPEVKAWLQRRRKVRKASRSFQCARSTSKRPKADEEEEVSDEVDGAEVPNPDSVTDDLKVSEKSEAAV
Rtt109 HAT inh = inhibitors of C. albicans Rtt109/Vps75 HAT, primary screen, biochemical, ThioGlo CoA-SH fluorescence, plate reader | Histone acetyltransferase RTT109 (Candida albicans (strain SC5314 / ATCC MYA-2876)), … | purified Rtt109/Vps75, 4 h | inhibition, % at 34.9 µM | 330,000 tested, 0.16% active | AID 540336, 2011;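 active = inhibition of at least 50% in every replicate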
T cell modulator = modulators of CD8 T cell-vesicle binding, primary screen, mouse 2C CD8+ T cells, flow cytometry; 2C CD8+ T cell-vesicle binding; hits give low values; response (vesicle binding), % at 7 µM; 330,000 tested, 0.068% active;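 active = response, share of CD8 T cells binding vesicles, and their 90th percentile fluorescence all below set limits, cut at about 80% in these data, passing the limit was not always enough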;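 note: values below 100% mean blocked vesicle binding to the CD8+ T cells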
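Material: murine 2C transgenic CD8+ T lymphocytes / Also added: QL9-peptide-loaded Drosophila micro-vesicles bearing Ld, ICAM-1 and B7-1 / Schedule: binding step 1.5 h, 37 °C, antibody labelling 20 min, ice / Signal: flow cytometry, PE anti-B7-1 (FL2) versus Alexa647 anti-CD8 (FL8), PFA-fixed / Evaluation: percent CD8+ FL2 mean versus row control / Benchmarks: naked versus QL9-loaded vesicles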
* hit, by the source's call; i = inactive; x = no result shown.

SMILES	NR3A LBD binder	JMJD2C inh	Rtt109 HAT inh	T cell modulator
OC1(c2cccc(F)c2)CCN(Cc2ccncc2)CC1	-0.8	68.7*	8.2	211.1
Cc1ccc(C)c(C2=NNC(=O)CC2)c1	4.8	-5.1	-4.1	409.6
O=C(CSc1nc2ccc(NC(=O)c3ccccc3C(=O)O)cc2s1)Nc1ccc(F)c([N+](=O)[O-])c1	18.3*	-20.2	15.6	175.6
Cc1ccc(S(=O)(=O)N(C)C)cc1NC(=O)COC(=O)C1CCCC1	20.8*	8.5	-0.6	443.6
O=C(COc1ccc(-c2nnco2)cc1)Nc1c(F)cccc1F	14.1*	7.1	-18.4	332.2
CCOc1ccc(NC(=O)c2ccc(NC(=S)NC3CC3)cc2)cc1	30.9*	8.0	0.4	106.8
CC(OC(=O)c1ccc(Cl)nc1)C(=O)N1CCc2ccccc21 (stereo not given)	0.7	12.4	-3.4	257.0
Cc1ccc(NC(=O)c2ccc(NS(=O)(=O)c3c(C)noc3C)cc2)cc1C	30.1*	-3.3	11.1	467.7
C/C(=N\N=C(/N)SC1CC(=O)N(c2ccc(Cl)c(Cl)c2)C1=O)c1cccs1 (stereo not given)	33.9*	1.5	16.4	466.6
COc1cc(C(=O)Nc2c(C(=O)O)[nH]c3ccc(Br)cc23)cc(OC)c1OC	10.2*	10.3	-7.6	363.4
CCOc1ccc(NC(=S)NNC(=S)Nc2cccc(C(F)(F)F)c2)cc1	20.1*	-4.0	3.3	290.6
CCCCc1ccc(NC(=S)Nc2ccc(Nc3ccc(OC)cc3)cc2)cc1	11.9*	-7.4	1.9	337.0
CC(NNC(=S)N1CCN(c2ccccn2)CC1)c1nccc2ccccc12 (stereo not given)	-1.6	x	-4.5	x
O=C(NNC(=O)c1cc(-c2ccc(Cl)cc2Cl)nc2ccccc12)Nc1ccccc1	30.3*	7.1	-5.4	173.3
COC(=O)C1=C(C)N(Cc2ccccc2)C(=O)/C1=C\c1ccco1	-1.0	0.6	2.1	411.2
CCCN(C(=O)C1=COCCO1)c1c(N)n(Cc2ccccc2)c(=O)[nH]c1=O	3.0	-6.0	2.3	214.8
CNC(=O)Nc1ccc(C2SCCS2)cc1	2.0	-0.9	10.2	866.9
CC(=C\c1ccccc1)/C=C1/SC(=S)N(CCCC(=O)O)C1=O	-1.6	-0.2	3.2	169.8
O=C(NCCCNC(=O)c1cnccn1)c1cccc(Cl)c1	2.7	2.7	-4.0	288.6
Cc1cccc(N2C(S)=C(C#N)C(=O)NC2c2ccco2)c1 (stereo not given)	0.1	-20.3	7.6	543.2
O=C(Nc1ccc(Cn2cccn2)cc1)c1ccc(COc2ccccc2Br)cc1	30.4*	1.8	5.2	388.3
CSCC[C@H](NC(=O)N1CCn2c1nc1ccccc12)C(=O)NCc1ccc(C)cc1	-1.4	11.4	-7.6	433.6
O=C(CSc1nc2ccc(NC(=O)CSc3nnnn3Cc3ccccc3)cc2s1)Nc1ccccc1	17.5*	-2.4	2.4	742.0
Cc1ccc(NC(=O)COC(=O)c2sccc2C)cc1S(=O)(=O)N1CCOCC1	-22.4	-4.1	-1.2	183.2
O=C(Nc1cc(F)c(Br)cc1F)c1ccc(Cl)cc1	0.5	-17.9	2.1	179.9
SMILES	NR3A LBD binder	JMJD2C inh	Rtt109 HAT inh	T cell modulator
C=C(c1ccc(OC)cc1)c1ccc(OC)cc1	-1.9	-5.9	0.0	163.6
COc1ccc(Cl)cc1NC(=O)CN(C)C(=O)c1cc2ccccc2cc1O	0.7	-5.3	-3.8	285.2
CC1=NN(C(N)=S)C(=O)C1N=Nc1ccc(Cl)cc1Cl (stereo not given)	10.9*	23.1	7.4	214.9
O=C(Nc1ccc(Cl)c(S(=O)(=O)Nc2ccccc2Cl)c1)c1cccs1	31.4*	-3.6	0.6	556.9
Cc1ccc(C(=O)Nc2ccc(Nc3ccccc3)cc2)cc1C	6.5	-0.6	6.6	451.5
C[C@]12CC(O)C3C(CCC4=CC(=O)CC[C@@]43C)C1CCC2c1csc(-c2ccccc2)n1 (stereo not given in full)	13.3*	20.1	-20.3	99.1
COc1ccc(C(=O)O/N=C(\N)c2ccccc2)cc1	x	-3.0	3.9	253.3
O=C(CCCN1C(=O)/C(=C\c2cccs2)SC1=S)Nc1cccnc1	13.4*	2.1	-5.1	276.6
O=C(NCc1ccccc1)c1ccc(NC(=O)c2ccco2)cc1	18.8*	-1.5	-2.2	801.8
Cc1ccc(NC(=O)c2ccc(NC(=O)c3ccccc3)cc2)cc1C	17.0*	0.2	-6.2	215.9
O=C(O)CN1C(=O)/C(=C/C=C/c2ccccc2)SC1=S	20.6*	4.9	x	396.9
CCc1ccc(N(CC)C(=O)c2cn(C)c(=O)c3ccccc23)cc1	-2.3	-5.8	2.0	365.9
Cc1csc2nc(SCC(=O)Nc3ccccc3F)[nH]c(=O)c12	2.0	-5.3	-8.6	304.5
Oc1ccccc1-c1nc2c3ccccc3c3ccccc3c2[nH]1	37.3*	-3.7	-3.3	9.6
N/C(=N\OC(=O)c1cccc(Br)c1)c1ccc([N+](=O)[O-])cc1	13.7*	4.3	3.1	208.1
COC(=O)c1c(-c2ccc(OC)cc2)oc2ccc(-c3ccc(OC)nc3)cc12	0.5	-4.6	-3.0	735.9
COc1ccc(-c2nc3ccccc3c(=O)n2O)cc1	32.1*	0.5	-0.6	191.0
O=C1Nc2ccccc2C12OCC1(CO2)COC2(OC1)C(=O)Nc1ccccc12 (stereo not given)	0.7	-8.9	1.8	188.1
O=C(Nc1cccc(Cl)c1)c1ccc(F)c(S(=O)(=O)NCc2cccs2)c1	13.4*	5.4	2.9	499.6
COc1ccccc1C1CCN(c2cc(O)ccc2[N+](=O)[O-])CC1	12.8*	-8.5	1.9	655.3
O=C(Nc1ccccc1F)c1ccc(OCc2ccccc2)cc1	17.3*	-8.3	0.6	353.7
O=C(N/N=C/c1cc2c(cc1Cl)OCO2)c1ccncc1	2.9	16.2	-5.4	486.8
CCCCOc1ccc(C(=O)Nn2cnnc2)cc1	14.2*	-4.3	-2.9	467.3
CN(C)c1ccc(CNc2ncnc3sccc23)cc1	0.8	-7.6	10.2	153.4
COCCn1c(=NC(C)=O)sc2cc([N+](=O)[O-])ccc21	27.1*	-6.7	-1.9	400.3
COc1cccc(N2CCN(S(=O)(=O)c3ccc4c(c3)NC(=O)C(C)C(=O)N4)CC2)c1 (stereo not given)	-0.1	-0.8	1.7	598.6
Cc1ccc(CCN2CC(C(=O)NCc3ccc4c(c3)OCO4)CC2=O)cc1 (stereo not given)	-0.4	0.0	-1.1	415.3
COc1cccc(/C=N/Nc2ccc([N+](=O)[O-])cn2)c1O	29.2*	2.3	-8.3	257.1
COc1ccccc1C(=O)N/N=C/c1c[nH]c2ccccc12	13.8*	5.6	x	279.7
